Data set [1] deals with Human immunodeficiency virus 2. Description: Antiviral activity against Human immunodeficiency virus 2 ROD infected in C8166 cells assessed as reduction in virus-induced cytopathic effect after 3 days by syncytium reduction assay. The class given is functional, organism-based. Conditions: Human immunodeficiency virus 2, ISOLATE ROD, C8166, 72 h. The method in brief: (§1)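 C8166 cells (4 × 10^5/mL) infected at MOI 0.06 in presence of serial compound dilutions; AZT as drug control. Cultured 3 days at 37 °C, syncytia (multinucleated giant cells) counted under inverted microscope; EC50 = concentration blocking syncytium formation by 50%. Mean of at least two separate experiments.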
A general note: Cytopathic effects are the visible damage that an infection or toxin causes in cultured cells.

The nature of data set [2]: Selectivity index, ratio of CC50 for human C8166 cells to EC50 for wild type HIV1 IIIB infected in C8166 cells. The class given is toxicity, cell-based. Conditions: read-out: Ratio CC50/EC50. An outline of the steps:
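SI computed as CC50 (MTT, C8166 cells) divided by EC50 against HIV-1 IIIB from syncytium reduction in C8166 cells at MOI 0.06, 3 days at 37 °C.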

Data set [3] deals with Human immunodeficiency virus 1. Description: Antiviral activity against 0.06 MOI Human immunodeficiency virus 1 IIIB infected in C8166 cells assessed as reduction in virus-induced cytopathic effect after 3 days by syncytium reduction assay. Conditions: C8166, 72 h. The class given is functional, organism-based. An outline of the steps: as §1
The nature of data set [4]: Cytotoxicity against human C8166 cells by MTT assay. The class given is cell-based. An outline of the steps: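 MTT colorimetric assay on C8166 cells, absorbance read at 570/630 nm; CC50 (concentration reducing viable cells by 50%) taken from dose-response curve. Mean of at least two separate experiments.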
A general note: Tetrazolium dyes change colour on reduction, which living cells bring about.

For data set [5], the system named is Human immunodeficiency virus 1. In words: Antiviral activity against 0.06 MOI Human immunodeficiency virus 1 IIIB A17 harboring reverse transcriptase K103N and Y181C double mutant infected in C8166 cells assessed as reduction in virus-induced cytopathic effect after 3 days by syncytium reduction assay. The class given is functional, organism-based. The following applies: Human immunodeficiency virus 1, IIIB A17, C8166, 72 h. An outline of the steps:
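C8166 cells (4 × 10^5/mL) infected with HIV-1 IIIB A17 (K103N+Y181C) at MOI 0.06 in presence of graded compound concentrations; AZT drug control. Cultured 3 days at 37 °C, syncytia (multinucleated giant cells) counted under inverted microscope; EC50 as concentration blocking syncytium formation by 50%. Mean of at least two separate experiments.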

Usually EC50 stands for the midpoint of the concentration-response curve. For orientation: CC50 means the concentration giving 50% cytotoxicity. A lower CC50 goes with harm at low concentration. `Cc1cc(S(N)(=O)=O)ccc1NC(=O)COc1ccc(F)cc1Oc1cccc2ccccc12`: the concentration for a half-maximal effect (EC50) in data set [1] came out at 17 µM; in data set [3], 0.137 µM; in data set [5], 1.68 µM. In addition, in data set [2], the selectivity ratio was 240. This compound also came in with a CC50 in data set [4] of 33.1 µM.

For the compound `Cc1cc(S(N)(=O)=O)ccc1NC(=O)COc1ccc(F)cc1Oc1ccc2ccccc2c1`, the figures for the EC50 in data set [1], in data set [3] and in data set [5] were 96.6 µM, 0.0455 µM and 3.29 µM, respectively. Besides, in data set [2], the selectivity ratio was 1510. The compound also gave a 50% cytotoxic concentration (CC50) in data set [4] of 68.5 µM.

`Cc1cc(S(N)(=O)=O)ccc1NC(=O)COc1ccc(Cl)cc1Oc1ccc2ccccc2c1`: the EC50 in data set [1] was found to be 27.3 µM; in data set [3] it was 0.0791 µM; in data set [5] it was 1.79 µM. For the same compound, in data set [2], the selectivity ratio came to 1500. The compound further had a cytotoxic concentration (CC50) in data set [4] of 119 µM.

Turning to `Cc1cc(S(N)(=O)=O)ccc1NC(=O)COc1ccc(Cl)cc1Oc1ccc2cc(Br)ccc2c1`, the EC50 in data set [1] is 20 µM; in data set [3] it was 0.244 µM; in data set [5] it was 2.49 µM. Besides, the selectivity ratio in data set [2] amounted to 128. This compound also displayed a CC50 in data set [4] of 31.3 µM.

As to `Cc1cc(S(N)(=O)=O)ccc1NC(=O)COc1ccc(Cl)cc1Oc1ccc2ccccc2c1Cl`, the values for the EC50 in data set [1], in data set [3] and in data set [5] were 13.3 µM, 0.169 µM and 1.73 µM, respectively. For the same compound, the selectivity ratio in data set [2] was determined as 241. In data set [4], half-maximal cytotoxicity (CC50) was put at 40.7 µM.

On to `Cc1cc(S(N)(=O)=O)ccc1NC(=O)COc1ccc(Cl)cc1Oc1ccc2ccccc2c1Br`, for which the figures for the EC50 in data set [1], in data set [3] and in data set [5] were 137 µM, 0.0879 µM and 1.34 µM, respectively. Further, in data set [2], the selectivity ratio came to 547. For the same compound, in data set [4], the CC50 amounted to 48.1 µM.

For `Cc1cc(S(N)(=O)=O)ccc1NC(=O)COc1ccc(F)cc1Oc1cc2ccccc2cc1C`, the EC50 in data set [1] was 126 µM; in data set [3] it was 0.14 µM; in data set [5] it was 1.09 µM. In addition, in data set [2], the selectivity ratio worked out at 476. Further, in data set [4], the CC50 was found to be 66.9 µM.

Consider `Cc1cc(S(N)(=O)=O)ccc1NC(=O)COc1ccc(F)cc1Oc1ccc2cc(Br)ccc2c1`, for which the EC50 came out at 96 µM in data set [1], 0.181 µM in data set [3] and 1.77 µM in data set [5]. Further, the selectivity ratio in data set [2] is greater than 1970. The compound also came in with a CC50 in data set [4] greater than 358 µM.

Turning to `Cc1cc(S(N)(=O)=O)ccc1NC(=O)COc1ccc(F)cc1Oc1ccc2ccccc2c1C`, the figures for the EC50 in data set [1], in data set [3] and in data set [5] were 26.4 µM, 0.183 µM and 1.15 µM, respectively. Moreover, the selectivity ratio in data set [2] was determined as 306. In data set [4], this compound displayed a CC50 of 56.1 µM.

`Cc1cc(S(N)(=O)=O)ccc1NC(=O)COc1ccc(F)cc1Oc1ccc2ccccc2c1Br`: the EC50 in data set [1] was found to be 6.17 µM; in data set [3], 0.0858 µM; in data set [5], 1.59 µM. For the same compound, the selectivity ratio in data set [2] was 460. Moreover, the CC50 in data set [4] came out at 39.5 µM.

Consider `Cc1cc(S(N)(=O)=O)ccc1NC(=O)COc1ccc(F)cc1Oc1ccc2cc(C#N)ccc2c1`, for which the EC50 stood at 166 µM in data set [1], 0.0388 µM in data set [3] and 1.02 µM in data set [5]. For the same compound, the selectivity ratio in data set [2] was greater than 10200. In data set [4], this compound gave a CC50 greater than 396 µM.

In the case of `Cc1cc(S(N)(=O)=O)ccc1NC(=O)COc1ccc(F)cc1Oc1ccc2ccccc2c1Cl`, the EC50 worked out at 136 µM in data set [1], 0.186 µM in data set [3] and 3.09 µM in data set [5]. The selectivity ratio in data set [2] stood at 254. In data set [4], this compound registered a CC50 of 47.1 µM.

In the case of `Cc1cc(S(N)(=O)=O)ccc1NC(=O)COc1ccc(F)cc1Oc1ccc2cc(Br)ccc2c1Cl`, the EC50 stood at 11.5 µM in data set [1], 0.1 µM in data set [3] and 1.2 µM in data set [5]. Also, the selectivity ratio in data set [2] is 1950. For the same compound, the CC50 in data set [4] worked out at 195 µM.

As to `Cc1cc(S(N)(=O)=O)ccc1NC(=O)COc1ccc(Cl)cc1Oc1ccc2cc(C#N)ccc2c1`, the EC50 is greater than 383 µM in data set [1], 0.117 µM in data set [3] and 2.33 µM in data set [5]. Further, in data set [2], the selectivity ratio was greater than 3290. Besides, the cytotoxic concentration (CC50) in data set [4] is greater than 383 µM.

Take `Cc1cc(S(N)(=O)=O)ccc1NC(=O)COc1ccc(F)cc1Oc1ccc2cc(C#N)ccc2c1Br`: the EC50 in data set [1] worked out at 4.4 µM; in data set [3], 0.0046 µM; in data set [5], 0.82 µM. In addition, the selectivity ratio in data set [2] came to 7670. The compound also had a CC50 in data set [4] of 35.3 µM.

Consider `Cc1cc(S(N)(=O)=O)ccc1NC(=O)COc1ccc(F)cc1Oc1ccc2cc(C#N)ccc2c1Cl`, for which the EC50 came to 235 µM in data set [1], 0.00472 µM in data set [3] and 0.54 µM in data set [5]. Further, the selectivity ratio in data set [2] worked out at 8410. Besides, in data set [4], the CC50 came to 39.7 µM.

As to `Cc1cc(S(N)(=O)=O)ccc1NC(=O)COc1ccc(F)cc1Oc1c(C)cc2ccccc2c1Cl`, the EC50 in data set [1] came out at 18.8 µM; in data set [3], 0.198 µM; in data set [5], 1.39 µM. Besides, the selectivity ratio in data set [2] came to 280. This compound had a CC50 in data set [4] of 55.6 µM.

For the compound `Cc1cc(S(N)(=O)=O)ccc1NC(=O)COc1ccc(F)cc1Oc1ccc2cccc(F)c2c1`, the results for the EC50 in data set [1], in data set [3] and in data set [5] were 66.3 µM, 0.0924 µM and 1.45 µM, respectively. Also, the selectivity ratio in data set [2] stood at 1850. For the same compound, the CC50 in data set [4] was 171 µM.

In the case of `Cc1cc(S(N)(=O)=O)ccc1NC(=O)COc1ccc(Cl)cc1Oc1c(C)cc2ccccc2c1Cl`, the EC50 came out at 3 µM in data set [1], 0.0731 µM in data set [3] and 1.07 µM in data set [5]. Moreover, in data set [2], the selectivity ratio was 583. In data set [4], this compound came in with a CC50 of 42.6 µM.

For `Cc1cc(S(N)(=O)=O)ccc1NC(=O)COc1ccc(Cl)cc1Oc1cc2ccccc2cc1C`, the EC50 in data set [1] is 20.7 µM; in data set [3], 0.0584 µM; in data set [5], 0.76 µM. Moreover, in data set [2], the selectivity ratio was determined as 1310. In data set [4], this compound registered a CC50 of 76.7 µM.

Regarding `Cc1cc(S(N)(=O)=O)ccc1NC(=O)COc1ccc(Cl)cc1C(=O)c1cc(Cl)cc(C#N)c1`, the values for the concentration for a half-maximal effect (EC50) in data set [1], in data set [3] and in data set [5] were 2.18 µM, 0.00068 µM and 0.00138 µM, respectively. Besides, the selectivity ratio in data set [2] was greater than 567000. In data set [4], this compound registered a CC50 greater than 386 µM.

As for `Cc1cn([C@H]2C[C@H](N=[N+]=[N-])[C@@H](CO)O2)c(=O)[nH]c1=O` [ZIDOVUDINE], the EC50 in data set [1] was 0.129 µM; in data set [3], 0.0106 µM; in data set [5], 0.00812 µM. Further, in data set [2], the selectivity ratio was 529000. Further, it took 5600 µM to reach half-maximal cytotoxicity in data set [4] (CC50).

The values above are taken from ChEMBL document CHEMBL1806390, “Synthesis and biological evaluation of naphthyl phenyl ethers (NPEs) as novel nonnucleoside HIV-1 reverse transcriptase inhibitors” (Bioorg Med Chem, 2011).
